Reference: ChEMBL document CHEMBL4834399, “Pharmacokinetics of Eleven Kratom Alkaloids Following an Oral Dose of Either Traditional or Commercial Kratom Products in Rats” (J Nat Prod, 2021)

Tests used:
[1] = Tmax in Sprague-Dawley rat plasma at 0.79 mg/kg, po administered as LKT formulation measured for 24 hrs by UPLC-MS/MS analysis; assay type: ADME, organism-based
Method in brief: (§1)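 Jugular-cannulated male SD rats (225 ± 25 g, n = 4) were fasted 12–16 h and given one oral gavage of LKT (366 mg/kg) or OPMS liquid (0.8 mL/kg) in water at 4 mL/kg, with dosing normalized to MTG human equivalent dose. Plasma was sampled from predose to 24 h and measured by UPLC–MS/MS (LLOQ 1 ng/mL). Cmax and Tmax were read from the observed data; Cmax/dose was also reported. Mean ± SEM.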

[2] = Cmax in Sprague-Dawley rat plasma at 0.79 mg/kg, po administered as LKT formulation measured for 24 hrs by UPLC-MS/MS analysis; assay type: ADME, organism-based; design: route oral, time 24 hrs, dose 0.79 mg/kg; method in brief: as §1
[3] = Tmax in Sprague-Dawley rat plasma at 1.23 mg/kg, po administered as OPMS liquid formulation measured for 24 hrs by UPLC-MS/MS analysis; assay type: ADME, organism-based; method in brief: as §1
[4] = Cmax in Sprague-Dawley rat plasma at 1.23 mg/kg, po administered as OPMS liquid formulation measured for 24 hrs by UPLC-MS/MS analysis; assay type: ADME, organism-based; design: route oral, time 24 hrs, dose 1.23 mg/kg; method in brief: as §1
[5] = Drug uptake in Sprague-Dawley rat plasma at 0.79 mg/kg, po administered as LKT formulation measured within 1 hrs by UPLC-MS/MS analysis; assay type: ADME, organism-based; method in brief: as §1
[6] = Drug uptake in Sprague-Dawley rat plasma at 1.23 mg/kg, po administered as OPMS liquid formulation measured within 1 hrs by UPLC-MS/MS analysis; assay type: ADME, organism-based; method in brief: as §1
[7] = Stability of the compound in rat plasma assessed as drug recovery; assay type: ADME, cell-free
[8] = Stability of the compound in water-methanol mixture (1:1) assessed as drug recovery; assay type: physicochemical; details: buffer
[9] = AUC(0 to 24 hrs) in Sprague-Dawley rat plasma at <0.1 mg/kg, po administered as OPMS liquid formulation measured for 24 hrs by UPLC-MS/MS analysis; assay type: ADME, organism-based; design: route oral, time 24 hrs, dose <0.1
[10] = Cmax in Sprague-Dawley rat plasma at <0.1 mg/kg, po administered as OPMS liquid formulation measured for 24 hrs by UPLC-MS/MS analysis; assay type: ADME, organism-based; design: route oral, time 24 hrs, dose <0.1; method in brief: as §1
[11] = Tmax in Sprague-Dawley rat plasma at <0.1 mg/kg, po administered as OPMS liquid formulation measured for 24 hrs by UPLC-MS/MS analysis; assay type: ADME, organism-based; method in brief: as §1
[12] = AUC(0 to 24 hrs) in Sprague-Dawley rat plasma at <0.1 mg/kg, po administered as LKT formulation measured for 24 hrs by UPLC-MS/MS analysis; assay type: ADME, organism-based; design: route oral, time 24 hrs, dose <0.1
[13] = Cmax in Sprague-Dawley rat plasma at <0.1 mg/kg, po administered as LKT formulation measured for 24 hrs by UPLC-MS/MS analysis; assay type: ADME, organism-based; design: route oral, time 24 hrs, dose <0.1; method in brief: as §1
[14] = Tmax in Sprague-Dawley rat plasma at <0.1 mg/kg, po administered as LKT formulation measured for 24 hrs by UPLC-MS/MS analysis; assay type: ADME, organism-based; method in brief: as §1
[15] = Cmax in Sprague-Dawley rat plasma at […], po administered as OPMS liquid formulation measured for 24 hrs by UPLC-MS/MS analysis; assay type: ADME, organism-based; design: route oral, time 24 hrs, dose 0.18 mg/kg
[16] = Tmax in Sprague-Dawley rat plasma at […], po administered as OPMS liquid formulation measured for 24 hrs by UPLC-MS/MS analysis; assay type: ADME, organism-based; details: dose 0.18 mg/kg
[17] = Dose normalized AUC(0 to 24 hrs) in Sprague-Dawley rat plasma at 0.13 mg/kg, po administered as LKT formulation measured for 24 hrs by UPLC-MS/MS analysis; assay type: ADME, organism-based; details: in vivo
[18] = Dose normalized Cmax in Sprague-Dawley rat plasma at 0.13 mg/kg, po administered as LKT formulation measured for 24 hrs by UPLC-MS/MS analysis; assay type: ADME, organism-based; details: in vivo; method in brief: as §1
[19] = AUC(0 to 24 hrs) in Sprague-Dawley rat plasma at 0.13 mg/kg, po administered as LKT formulation measured for 24 hrs by UPLC-MS/MS analysis; assay type: ADME, organism-based; design: route oral, time 24 hrs, dose 0.13 mg/kg
[20] = Tmax in Sprague-Dawley rat plasma at 0.13 mg/kg, po administered as LKT formulation measured for 24 hrs by UPLC-MS/MS analysis; assay type: ADME, organism-based; method in brief: as §1
[21] = AUC(0 to 24 hrs) in Sprague-Dawley rat plasma at […], po administered as OPMS liquid formulation measured for 24 hrs by UPLC-MS/MS analysis; assay type: ADME, organism-based; design: route oral, dose 0.18 mg/kg, time 24 hrs
[22] = Dose normalized Cmax in Sprague-Dawley rat plasma at […], po administered as OPMS liquid formulation measured for 24 hrs by UPLC-MS/MS analysis; assay type: ADME, organism-based; details: in vivo, dose 0.18 mg/kg
[23] = Dose normalized AUC(0 to 24 hrs) in Sprague-Dawley rat plasma at […], po administered as OPMS liquid formulation measured for 24 hrs by UPLC-MS/MS analysis; assay type: ADME, organism-based; details: in vivo, dose 0.18 mg/kg
[24] = Dose normalized Cmax in po dosed rat plasma; assay type: ADME, organism-based; details: in vivo
[25] = Dose normalized AUC(0-24 hrs) in po dosed rat plasma; assay type: ADME, organism-based; details: in vivo

Compound: CC[C@H]1CN2CCc3c([nH]c4cccc(OC)c34)[C@@H]2C[C@@H]1/C(=C\OC)C(=O)OC
- Tmax [1]: 10 min
- Cmax [2]: 2.9 ng/mL
- Tmax [3]: 5 min
- Cmax [4]: 2.9 ng/mL
- concentration at 1 h [5]: < 1 ng/mL
- concentration at 1 h [6]: < 1 ng/mL
- Drug recovery [7]: > 90%
- Drug recovery [8]: > 80%

Compound: CC[C@@H]1CN2CC[C@@]3(O)C(=Nc4cccc(OC)c43)[C@@H]2C[C@@H]1/C(=C\OC)C(=O)OC
- AUC(0-t) at 24 h [9]: 41 ng·h/mL
- Cmax [10]: 4 ng/mL
- Tmax [11]: 186 min
- AUC(0-t) at 24 h [12]: 17.4 ng·h/mL
- Cmax [13]: 4.3 ng/mL
- Tmax [14]: 54 min
- Drug recovery [7]: > 90%
- Drug recovery [8]: > 80%

Compound: CC[C@@H]1CN2CCc3c([nH]c4ccccc34)[C@@H]2C[C@@H]1/C(=C\OC)C(=O)OC [CORYNANRHEIDINE]
- Cmax at 24 h [15]: 3.1 ng/mL
- Tmax at 24 h [16]: 186 min
- AUC/dose [17]: 63.1 kg·ng·h/mL/mg
- Cmax/dose [18]: 14 kg·ng/mL/mg
- AUC(0-t) at 24 h [19]: 8.2 ng·h/mL
- Tmax [20]: 60 min
- AUC(0-t) at 24 h [21]: 30.4 ng·h/mL
- Cmax/dose [22]: 15.6 kg·ng/mL/mg
- AUC/dose [23]: 152.2 kg·ng·h/mL/mg
- Cmax/dose [24]: 10.7 ng/mL
- AUC/dose [25]: 138.8 kg·ng·h/mL/mg
- Drug recovery [7]: > 90%
- Drug recovery [8]: > 80%

Compound: CC[C@@H]1CN2CC[C@]3(C(=O)Nc4ccccc43)[C@@H]2C[C@@H]1/C(=C\OC)C(=O)OC [CORYNOXINE B]
- Drug recovery [7]: > 90%
- Drug recovery [8]: > 80%

Compound: CC[C@@H]1CN2CC[C@@]3(C(=O)Nc4ccccc43)[C@@H]2C[C@@H]1/C(=C\OC)C(=O)OC [CORYNOXINE]
- Drug recovery [7]: > 90%
- Drug recovery [8]: > 80%
